High-throughput results (PubChem BioAssay)
A selection: hits, their analogues and other compounds. The true share with any hit is near 4.5%.
OX1R antag-1 = blocks the human orexin 1 receptor; OX1R-expressing cells, FRET antagonist read-out; inhibition, % at 6.6 µM; hit rate 1.8% among 330,000; in the data active = inhibition mostly above about 38%, no sharp cut-off; inactive = mostly below about 40%
Target sequence (O43613 whole entry, looked up): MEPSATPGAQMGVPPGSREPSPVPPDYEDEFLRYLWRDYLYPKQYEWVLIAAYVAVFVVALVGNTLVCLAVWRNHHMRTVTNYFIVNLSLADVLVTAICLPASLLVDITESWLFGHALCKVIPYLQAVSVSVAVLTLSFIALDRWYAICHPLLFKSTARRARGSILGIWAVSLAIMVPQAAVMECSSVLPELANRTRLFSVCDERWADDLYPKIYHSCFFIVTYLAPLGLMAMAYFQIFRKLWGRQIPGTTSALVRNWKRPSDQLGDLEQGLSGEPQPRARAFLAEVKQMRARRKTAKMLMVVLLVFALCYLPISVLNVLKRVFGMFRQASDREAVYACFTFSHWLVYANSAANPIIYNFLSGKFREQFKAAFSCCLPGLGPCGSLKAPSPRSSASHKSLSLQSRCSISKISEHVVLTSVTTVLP
CHO parental Ca = counter-screen: ATP calcium response change in parental CHO cells; hit rate 0.63% among 330,000; AID 463079; inhibition, % at 5.6 µM; parental CHO-K1, ATP-induced calcium, Fluo-8 fluorescence;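 active = inhibition above that plate's mean sample inhibition plus 3 SD, cut at about 26% in these data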
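Assay system: parental CHO cells; Read-out basis: percent inhibition of ATP-evoked calcium rise, normalized to controls; Benchmarks: ATP and no-ATP DMSO wells; Compound dosing: single nominal dose of 5.6 µM per compound; Signal: Fluo-8 calcium dye fluorescence; Also added: ATP as calcium-mobilizing challenge; Repeats: singlicate.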
TAAR1 agonist = agonists of human TAAR1. CHO RD-HGA16 TAAR1, Fluo-8 calcium fluorescence; vehicle wells 0%, saturating PEA agonist 100%. activation, % at 3 µM. hit rate 0.99% among 360,000. AID 624467. Q96RJ0;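 active = activation above the mean activation of all test compounds in the run plus 3 SD, cut at about 38% in these data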
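Test system: RD-HGA16 (CHO) cells co-expressing Gα16 and hTAAR1 | Doses: Single dose, 3 µM | Schedule: 17-24 h seeding, 75 min 37 °C dye, 30 min RT | Evaluation: % activation from peak over basal fluorescence ratio, DMSO-to-PEA scaled | Technique: Kinetic Fluo-8 calcium fluorescence | Benchmarks: Low control DMSO, high control PEA (EC100)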
OX1R antag-2 = human HCRTR1 antagonism; CHO/OX1R cells, Fluo-8 calcium fluorescence, orexin A; inhibition, % at 5 µM; hit rate 0.43% among 330,000;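 active = inhibition above its plate's threshold, mean inhibition of all tested compounds on the plate plus 3 SD, cut at about 37% in these data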
TAAR1 antagonist = antagonists of human TAAR1; Q96RJ0; inhibition, % at 3 µM; hit rate 1.5% among 360,000; CHO RD-HGA16 TAAR1, Fluo-8 calcium fluorescence, antagonist;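 active = inhibition above a per-plate cutoff, the mean inhibition of test compounds on that plate plus 3 SD, cut at about 49% in these data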
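test system = CHO RD-HGA16 cells bearing hTAAR1 | replication = singlicate | controls = DMSO-only wells and EC80 β-PEA-stimulated wells | reagent = EC80 β-phenethylamine stimulus | read-out basis = percent inhibition of PEA-evoked calcium signal, max/basal emission ratio | schedule = seeding 17-24 h prior, 75-min 37 °C, 30-min RT dye loading | signal = kinetic Fluo-8 calcium fluorescence measurement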
GPR7 antag = human neuropeptides B/W receptor 1 antagonism; GPR7-expressing cells, fluorescence antagonist assay; inhibition, % at 4.4 µM; hit rate 1.1% among 290,000; AID 1861; in the data active = inhibition above about 16%, passing the limit was not always enough;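 note: cells stimulated with the agonist NPW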
Hits are given with their value; . = inactive; / = no result shown.

SMILES | OX1R antag-1 | CHO parental Ca | TAAR1 agonist | OX1R antag-2 | TAAR1 antagonist | GPR7 antag
N#C/C(=N\Nc1ccc(Cl)c(Cl)c1)C(=O)C1CC1 | 50 | . | . | . | . | .
CC(C)(C)c1cc[n+](C2=C([O-])c3ccccc3C(=O)/C2=N\S(=O)(=O)c2ccccc2)cc1 | 67 | . | . | . | . | .
COc1ccccc1NC(=O)CSc1nccc(-c2ccco2)n1 | . | . | . | . | . | /
Cc1cc(OCC(=O)Nc2ccc3oc(-c4ccncc4)nc3c2)ccc1Cl | . | . | . | . | . | .
CCCNC(=O)CN1C(=O)COc2ccc(S(=O)(=O)N3CC(C)CC(C)C3)cc21 (stereo not drawn) | . | . | . | . | . | .
COc1ccccc1NC(=O)c1cc(-c2ccc(OC)c(OC)c2)nc2ccccc12 | / | / | . | / | 55 | .
FC(F)(F)c1ccccc1-c1ccc2nncn2c1 | / | / | . | / | . | /
O=C(C1CC1)N1CCN(c2nc3ccccc3s2)CC1 | . | . | . | . | . | .
O=C(OCc1cn([C@H]2C[C@H](c3ccc(Cl)cc3)N(C(=O)C3CCCCC3)C[C@@H]2O)nn1)c1ccccc1 | / | / | . | / | . | /
N=c1c(C(=O)NCC2CCCO2)cc2c(=O)n3ccccc3nc2n1Cc1ccccc1 (stereo not drawn) | 51 | . | . | . | . | .
O=C(NCCc1ccccc1)C(=O)NCC1OCCCN1S(=O)(=O)c1cc(F)ccc1F (stereo not drawn) | . | . | 40 | . | . | .
CCC(=O)Nc1cc2c3c(c1)CCC(=O)N3CCC2 | . | . | . | . | . | .
O=C1N[C@@H](c2ccccc2)COC(=O)[C@@H](Cc2ccc(F)cc2)CC/C=C/C[C@@H]1CC(=O)N(CCO)Cc1ccccc1 | . | . | . | . | . | /
Nn1c(SC/C=C/c2ccccc2)nnc1-c1cccnc1 | . | . | . | . | . | .
Cn1cc([N+](=O)[O-])c(C(=O)Nc2nc(-c3ccc(Cl)cc3)cs2)n1 | . | 56 | 40 | 40 | 67 | .
Cc1ccc(CNC(=O)c2ccc(Cl)c(S(N)(=O)=O)c2)n1C | . | . | . | . | . | .
COc1cc(S(=O)(=O)N2CCn3cccc3C2C)ccc1NC(C)=O (stereo not drawn) | . | . | . | . | . | /
Cc1ccc(C)c(S(=O)(=O)N2CCCOC2CNC(=O)C(=O)NCCc2ccccc2)c1 (stereo not drawn) | 54 | . | . | . | . | .
CC(=O)c1c(C)[nH]c(C(=O)COC(=O)CNS(=O)(=O)c2ccccc2)c1C | . | . | . | . | . | .
CC(C)NC(=O)N(C)C[C@H]1OCc2cn(nn2)CCCC(=O)N([C@H](C)CO)C[C@@H]1C | / | / | . | / | . | /
O=C(COCc1ccccc1)N[C@@H]1c2ccccc2CC[C@H]1OCc1ccccc1 | . | . | . | . | . | /
COc1ccccc1CC(=O)N1CCN(c2ccccc2F)CC1 | . | . | . | . | . | .
CCCn1c(SCC(=O)Nc2ccccc2C(=O)NC2CC2)n[nH]c1=O | . | . | . | . | . | /
CC(C)N(Cc1ccccc1)S(=O)(=O)c1n[nH]c(C(C)(C)C)n1 | / | / | . | / | . | /
COc1ccc(NC(=O)N(C)C[C@H]2OCc3cn(nn3)CCCC(=O)N([C@H](C)CO)C[C@@H]2C)cc1 | / | / | . | / | . | /
SMILES | OX1R antag-1 | CHO parental Ca | TAAR1 agonist | OX1R antag-2 | TAAR1 antagonist | GPR7 antag
O=C(CN1CCCCCC1)Nc1cc([N+](=O)[O-])ccc1Cl | 62 | . | . | . | . | .
CN(C)CCCNC(=O)OC1CC2CC1[C@H]1CCCCN1C2=O (stereo partly drawn) | / | / | . | / | . | /
C=CCOCCN(C)C1=NS(=O)(=O)c2cc([N+](=O)[O-])ccc21 | 72.0 | . | . | . | . | .
CC(=O)Nc1cccc(NC(=O)CSc2n[nH]c(-c3ccccc3)n2)c1 | 47 | . | . | . | . | /
Cc1ccc(Oc2ccc(OCC(=O)Nc3ccncc3)cc2)cc1 | . | 58 | . | 50 | . | /
CC(=O)N(Cc1ccc(F)cc1)c1cccc(C)c1C | . | . | . | . | . | .
Cc1cc(NC(=O)c2ccc(-c3ccccc3[N+](=O)[O-])o2)no1 | 27 | . | . | . | . | /
Cc1csc(NC(=O)CSc2nncn2C)n1 | . | . | . | . | . | .
O/N=C/c1cn(-c2ccccc2)nn1 | . | . | . | . | . | .
Cc1ccnc(Sc2ncccc2[N+](=O)[O-])n1 | 60 | . | . | . | . | .
CCN(CC)c1ccc(/C=c2\sc3nc4ccccc4n3c2=O)c(O)c1 | / | / | . | / | 64 | .
Cn1nc(C(F)(F)F)c(-c2ccc(Br)cc2)c1NC(=O)Nc1ccc(F)cc1F | . | . | . | 46 | . | .
Cc1[nH]n(-c2ccccc2)c(=O)c1/C=N/N1C(=O)c2cccc3cccc(c23)C1=O | 74 | . | . | . | . | .
CC(=O)N(CCc1ccccc1)Cc1cc2ccc(C)c(C)c2[nH]c1=O | . | . | 40.9 | . | . | .
Cc1ccc2c(c1)S(=O)(=O)N(C)C(c1ccccc1)=C2 | / | / | . | / | 53 | /
CCc1ccc(C(c2c(C)nn(-c3ccccc3)c2N)c2c(C)nn(-c3ccccc3)c2N)cc1 | . | . | . | . | . | .
CN(C)c1ccc(/C=C(\C#N)c2ccccc2)cc1 | / | / | / | / | / | .
CCOc1ccc(OCCNC(=O)c2cc(C3CC3)nc3c2cnn3C(C)C)cc1 | / | / | . | / | 60 | /
O=C(Cn1cnc2cc([N+](=O)[O-])ccc2c1=O)NC1CCS(=O)(=O)C1 (stereo not drawn) | 63 | . | . | . | . | .
COc1ccc(O)c(CNn2c(-c3ccc(Br)cc3)nc3ccccc3c2=O)c1 | 44.1 | . | . | . | . | .
COc1cc(/C=C/c2ccc3cccc(OC)c3n2)c(OC(C)=O)c([N+](=O)[O-])c1 | 59.0 | . | . | . | 48.9 | .
CN1C(=O)C(C)(C)c2cc(S(=O)(=O)N3CCN(c4ccccc4F)CC3)ccc21 | . | . | . | . | . | .
Cc1cc(C2(c3ccc(O)c(C)c3)C(=O)Nc3ccccc32)ccc1O | . | 43 | . | . | . | .
CC1CCN(C(=O)CCC(=O)Nc2nnc(C3CCCCC3)s2)CC1 | . | . | . | . | . | .
Cc1cc(Sc2ccc([N+](=O)[O-])cn2)ccc1Br | . | . | . | . | . | /
CCc1nc(N2CCN(C(=O)c3ccco3)CC2)c2oc3ccccc3c2n1 | 50.7 | . | . | . | . | .
CCOC(=O)/C(=C/C=C1\Sc2ccccc2N1CC)C(C)=O | . | 28.1 | / | . | / | .
Cc1ccccc1S(=O)(=O)N(C)C[C@@H]1OCc2cn(nn2)CCCC(=O)N([C@@H](C)CO)C[C@H]1C | / | / | . | / | . | /
O=C(NCc1nnnn1-c1ccc(F)cc1)c1ccc([N+](=O)[O-])o1 | 54 | . | . | . | . | /
